Source: ChEMBL document CHEMBL1153719, “Synthesis and biological evaluation of dehydroabietic acid derivatives” (Eur J Med Chem, 2010)
≈ marks a conversion by molar mass, not a printed value. Calls of active or inactive are those of the source. The calls are words filed in the database; no cut-off is given here.

How the values were obtained:
Candida parapsilosis = assay: Antifungal activity against Candida parapsilosis ATCC 22019 at <100 ug/ml after 24 hrs by AFST-EUCAST method; type: functional, organism-based
Method in brief: (§1)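 EUCAST broth microdilution for fermentative yeasts. Seven serial dilutions were tested in duplicate at final concentrations of 100 to 2 µg/mL, with 0.05% DMSO. Inoculum was 0.5–2.5×10^5 CFU/mL. […] Amphotericin B and itraconazole served as controls (0.031–16 µg/mL). Triplicates were run in three separate assays; results are given as range and geometric mean.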

Pichia kudriavzevii = assay: Antifungal activity against Candida krusei ATCC 6258 at <100 ug/ml after 24 hrs by AFST-EUCAST method; type: functional, organism-based; method in brief: as §1
Candida tropicalis = assay: Antifungal activity against Candida tropicalis CECT 11901 at <100 ug/ml after 24 hrs by AFST-EUCAST method; type: functional, organism-based; method in brief: as §1
Candida albicans = assay: Antifungal activity against Candida albicans ATCC 10231 at <100 ug/ml after 24 hrs by AFST-EUCAST method; type: functional, organism-based; method in brief: as §1
Vero [1] = assay: Cytotoxicity against african green monkey Vero cells after 48 hrs by MTT assay; type: cell-based; details: Chlorocebus sabaeus
Method in brief: (§2)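 HeLa and Vero monolayers were trypsinized, washed and seeded per well (HeLa 1.5×10^4; Vero 1.25×10^4). After 24 h, diluted compounds were added with 0.05% DMSO and incubated 48 h at 37 °C in 5% CO2. Read-out was MTT. IC50 came from linear regression of dose-effect curves, at least four dilutions in quadruplicate, as mean ± S.E.M. Vincristine was the positive control.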

HeLa = assay: Cytotoxicity against human HeLa cells after 48 hrs by MTT assay; type: functional, cell-based; method in brief: as §2
Jurkat = assay: Cytotoxicity against human Jurkat cells after 48 hrs by MTT assay; type: functional, cell-based
Method in brief: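 Suspension Jurkat cells were seeded at 3.00×10^4 per well. Diluted compounds were added directly, with 0.05% DMSO, and incubated 48 h at 37 °C. Read-out was MTT. IC50 came from linear regression of dose-effect curves, at least four dilutions in quadruplicate, as mean ± S.E.M. Vincristine was the positive control.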

Vero [2] = assay: Selectivity index, ratio of IC50 for african green monkey Vero cells to IC50 for human HeLa cells; type: functional
Vero [3] = assay: Selectivity index, ratio of IC50 for african green monkey Vero cells to IC50 for human Jurkat cells; type: functional
Human alphaherpesvirus 1 [4] = assay: Antiviral activity against Human herpesvirus 1 infected in human HeLa cells assessed as ratio of viral titer in absence of drug over viral titer in presence of drug after 36 hrs by end point titration method; type: functional, organism-based
Human alphaherpesvirus 1 [5] = assay: Antiviral activity against Human herpesvirus 1 infected in human HeLa cells assessed as maximal nontoxic dose caused highest viral reduction factor after 36 hrs by end point titration method; type: functional, organism-based
[6] = Cytotoxicity against african green monkey Vero cells assessed as minimal toxic dosed detached 100% of the cell monolayer; details: chlorocebus sabaeus, read-out: CC100
Aspergillus fumigatus = assay: Antifungal activity against Aspergillus fumigatus after 24 hrs by AFST-EUCAST method; type: functional
Aspergillus niger = assay: Antifungal activity against Aspergillus niger after 24 hrs by AFST-EUCAST method; type: functional
Human alphaherpesvirus 1 [7] = assay: Antiviral activity against Human herpesvirus 1 infected in african green monkey Vero cells assessed as ratio of viral titer in absence of drug over viral titer in presence of drug after 36 hrs by end point titration method; type: functional
Method in brief: (§3)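 HSV-1 stock was grown in HeLa cells. Two-fold compound dilutions were premixed with one infectious dose of virus for 0.5 h at 37 °C, then added to confluent HeLa or Vero monolayers for 36 h at 37 °C in 5% CO2. End-point titration gave the reduction factor, virus titer without compound over titer with compound, at the maximal nontoxic dose. Acyclovir and heparin were the controls.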

Human alphaherpesvirus 1 [8] = assay: Antiviral activity against Human herpesvirus 1 infected in african green monkey Vero cells assessed as maximal nontoxic dose caused highest viral reduction factor after 36 hrs by end point titration method; type: functional; method in brief: as §3
Aspergillus terreus = assay: Antifungal activity against Aspergillus terreus after 24 hrs by AFST-EUCAST method; type: functional
[9] = Solubility in DMSO; type: physicochemical
[10] = Cytotoxicity against human HeLa cells assessed as minimal toxic dosed detached 100% of the cell monolayer; details: read-out: CC50

For `CC(C)c1ccc2c(c1)[C@H](O)C[C@H]1[C@](C)(C=O)CCC[C@]21C`, the Activity (Candida parapsilosis) was “inactive”, the Activity (Pichia kudriavzevii) was “inactive” and the Activity (Candida tropicalis) was “inactive”. For the same molecule, the Activity (Candida albicans) was “inactive”, the IC50 (Vero [1]) was 36 µg/mL (≈ 120 µM) and the IC50 (HeLa) was 23 µg/mL (≈ 76.6 µM). The IC50 (Jurkat) was 12 µg/mL (≈ 39.9 µM), the “Ratio IC50” value (Vero [2]) was 1.6 and the “Ratio IC50” value (Vero [3]) was 3. For the same molecule, the Activity (Human alphaherpesvirus 1 [4]) was “inactive” and the Activity (Human alphaherpesvirus 1 [5]) was “inactive”.

In the case of `CC(C)c1ccc2c(c1)C(=O)C[C@H]1[C@](C)(CO)CCC[C@]21C`, the Activity (Candida parapsilosis) was “inactive”, the Activity (Pichia kudriavzevii) was “inactive” and the Activity (Candida tropicalis) was “inactive”. For the same molecule, the Activity (Candida albicans) was “inactive”, the IC50 (Vero [1]) was 27 µg/mL (≈ 89.9 µM) and the IC50 (HeLa) was 30 µg/mL (≈ 99.9 µM). The IC50 (Jurkat) was 17 µg/mL (≈ 56.6 µM), the “Ratio IC50” value (Vero [2]) was 0.9 and the “Ratio IC50” value (Vero [3]) was 1.6. For the same molecule, the MCC [6] was 25 µg/mL, the Activity (Human alphaherpesvirus 1 [4]) was “inactive” and the Activity (Human alphaherpesvirus 1 [5]) was “inactive”.

In the case of `CC(C)c1ccc2c(c1)[C@H](O)C[C@H]1[C@](C)(CO)CCC[C@]21C`, the Activity (Candida parapsilosis) was “inactive”, the Activity (Pichia kudriavzevii) was “inactive” and the Activity (Candida tropicalis) was “inactive”. For the same molecule, the Activity (Candida albicans) was “inactive”, the MIC (Aspergillus fumigatus) was 50 µg/mL (≈ 165 µM) and the MIC (Aspergillus niger) was 63 µg/mL (≈ 208 µM). It also gave an IC50 (Vero [1]) of 30 µg/mL (≈ 99.2 µM), an IC50 (HeLa) of 20 µg/mL (≈ 66.1 µM) and an IC50 (Jurkat) of 12 µg/mL (≈ 39.7 µM). For the same molecule, the “Ratio IC50” value (Vero [2]) was 1.5, the “Ratio IC50” value (Vero [3]) was 2.5 and the MCC [6] was 25 µg/mL. The Activity (Human alphaherpesvirus 1 [4]) was “inactive” and the Activity (Human alphaherpesvirus 1 [5]) was “inactive”.

With `CC(C)C1=CC2=CC[C@@H]3[C@](C)(CCC[C@@]3(C)C(=O)O)[C@H]2CC1` the Activity (Human alphaherpesvirus 1 [4]) was “inactive” and the Activity (Human alphaherpesvirus 1 [5]) was “inactive”.

Molecule `Nc1nc2c(ncn2COCCO)c(=O)[nH]1` [ACYCLOVIR] has an MCC [6] greater than 600 µg/mL, a Ratio (Human alphaherpesvirus 1 [7]) of 1000 and an Activity (Human alphaherpesvirus 1 [8]) of 6 µg/mL.

For `CC(C)c1ccc2c(c1)CC[C@H]1[C@](C)(C(=O)O)CCC[C@]21C` [DEHYDROABIETIC ACID], the Activity (Candida parapsilosis) was “inactive”, the Activity (Pichia kudriavzevii) was “inactive” and the Activity (Candida albicans) was “inactive”. For the same molecule, the MIC (Aspergillus terreus) was 39.7 µg/mL (≈ 132 µM), the IC50 (Vero [1]) was 91 µg/mL (≈ 303 µM) and the IC50 (HeLa) was 101 µg/mL (≈ 336 µM). For the same molecule, the IC50 (Jurkat) was 28 µg/mL (≈ 93.2 µM), the “Ratio IC50” value (Vero [2]) was 0.9 and the “Ratio IC50” value (Vero [3]) was 3.2. The MCC [6] was greater than 50 µg/mL, the Activity (Human alphaherpesvirus 1 [4]) was “inactive” and the Activity (Human alphaherpesvirus 1 [5]) was “inactive”.

For `CC(C)c1ccc2c(c1)CC[C@H]1[C@](C)(C=O)CCC[C@]21C` [DEHYDROABIETINAL], the Activity (Candida parapsilosis) was “inactive”, the Activity (Pichia kudriavzevii) was “inactive” and the Activity (Candida tropicalis) was “inactive”. For the same molecule, the Activity (Candida albicans) was “inactive”, the IC50 (Vero [1]) was 32 µg/mL (≈ 113 µM) and the IC50 (HeLa) was 24 µg/mL (≈ 84.4 µM). For the same molecule, the IC50 (Jurkat) was 17 µg/mL (≈ 59.8 µM), the “Ratio IC50” value (Vero [2]) was 1.3 and the “Ratio IC50” value (Vero [3]) was 1.9. For the same molecule, the MCC [6] was 50 µg/mL, the Activity (Human alphaherpesvirus 1 [4]) was “inactive” and the Activity (Human alphaherpesvirus 1 [5]) was “inactive”.

For `CC(=O)OC[C@]1(C)CCC[C@]2(C)c3ccc(C(C)C)cc3CC[C@@H]12` [DEHYDROABIETINOL ACETATE], the Activity (Candida parapsilosis) was “inactive”, the Activity (Pichia kudriavzevii) was “inactive” and the Activity (Candida tropicalis) was “inactive”. For the same molecule, the Activity (Candida albicans) was “inactive”, the IC50 (Vero [1]) was 95 µg/mL and the IC50 (HeLa) was 28 µg/mL. The IC50 (Jurkat) was 22 µg/mL, the “Ratio IC50” value (Vero [2]) was 3.4 and the “Ratio IC50” value (Vero [3]) was 4.3. It also gave an MCC [6] greater than 50 µg/mL, a Ratio (Human alphaherpesvirus 1 [7]) of 10 and an Activity (Human alphaherpesvirus 1 [8]) of 25 µg/mL. The Activity (Human alphaherpesvirus 1 [4]) was “inactive” and the Activity (Human alphaherpesvirus 1 [5]) was “inactive”.

In the case of `CC(C)c1ccc2c(c1)CC[C@H]1[C@](C)(COC(=O)c3ccccc3)CCC[C@]21C` [DEHYDROABIETINOLBENZOATE], the Activity (Candida parapsilosis) was “inactive”, the Activity (Pichia kudriavzevii) was “inactive” and the Activity (Candida albicans) was “inactive”. The IC50 (Vero [1]) was no less than 200 µg/mL, the IC50 (HeLa) was no less than 200 µg/mL and the IC50 (Jurkat) was 57 µg/mL (≈ 146 µM). The “Ratio IC50” value (Vero [3]) was greater than 3.5, the MCC [6] was greater than 50 µg/mL and the Ratio (Human alphaherpesvirus 1 [7]) was 3.16. For the same molecule, the Activity (Human alphaherpesvirus 1 [8]) was 50 µg/mL, the Activity (Human alphaherpesvirus 1 [4]) was “inactive” and the Activity (Human alphaherpesvirus 1 [5]) was “inactive”.

For `CC(C)c1ccc2c(c1)CC[C@H]1[C@](C)(COC(=O)c3cccnc3)CCC[C@]21C` [DEHYDROABIETINOLNICOTINATE], the solubility [9] was “Insoluble”.

For `COC(=O)[C@]1(C)CCC[C@@]2(C)[C@H]1CC=C1C=C(C(C)C)CC[C@@H]12` [METHYL ABIETATE], the Activity (Human alphaherpesvirus 1 [4]) was “inactive”, the Activity (Human alphaherpesvirus 1 [5]) was “Active” and the MCC [10] was 11 µM.

In the case of `COC(=O)[C@]1(C)CCC[C@]2(C)c3ccc(C(C)C)cc3CC[C@@H]12` [METHYL DEHYDROABIETATE], the Activity (Candida parapsilosis) was “inactive”, the Activity (Pichia kudriavzevii) was “inactive” and the Activity (Candida tropicalis) was “inactive”. The Activity (Candida albicans) was “inactive”, the IC50 (Vero [1]) was 36 µg/mL (≈ 114 µM) and the IC50 (HeLa) was 28 µg/mL (≈ 89 µM). The IC50 (Jurkat) was 21 µg/mL (≈ 66.8 µM), the “Ratio IC50” value (Vero [2]) was 1.3 and the “Ratio IC50” value (Vero [3]) was 1.7. For the same molecule, the MCC [6] was greater than 50 µg/mL, the Activity (Human alphaherpesvirus 1 [4]) was “inactive” and the Activity (Human alphaherpesvirus 1 [5]) was “inactive”.

In the case of `CC(C)c1ccc2c(c1)CC[C@H]1[C@](C)(CO)CCC[C@]21C` [POMIFERIN A], the Activity (Candida parapsilosis) was “inactive”, the Activity (Pichia kudriavzevii) was “inactive” and the Activity (Candida tropicalis) was “inactive”. For the same molecule, the Activity (Candida albicans) was “inactive”, the IC50 (Vero [1]) was 38 µg/mL (≈ 133 µM) and the IC50 (HeLa) was 13 µg/mL (≈ 45.4 µM). For the same molecule, the IC50 (Jurkat) was 9.7 µg/mL (≈ 33.9 µM), the “Ratio IC50” value (Vero [2]) was 2.9 and the “Ratio IC50” value (Vero [3]) was 3.9. For the same molecule, the MCC [6] was 50 µg/mL, the Activity (Human alphaherpesvirus 1 [4]) was “inactive” and the Activity (Human alphaherpesvirus 1 [5]) was “inactive”.
